# Test results published in PubChem BioAssay.
# Activity calls are given as the source filed them.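 The calls were made as follows, unless noted: active = active in primary screen and both duplicates, each dropping signal beyond three positive-control SD with fluorescence still positive; inactive = the rest.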
# Target: Short transient receptor potential channel 6 (Mus musculus) (UniProt Q61143)
# Assay: TRPC6 blockade by TRPC4 inhibitor hits – cell-based, HEK293, membrane potential dye, duplicate, selectivity assay for TRPC4 inhibitor project, confirmation (AID 434948)
# Settings: HEK293 TRPC6, membrane potential dye fluorescence, at 10 µM, stimulated with maximal-effect acetylcholine; hits give high values
# Method in brief: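 Times: 45 min RT dye load, 110 s compound, 110 s agonist read | Assay system: HEK293 cells expressing mouse TRPC6 channel | Detection: Kinetic membrane potential dye fluorescence | Replicates: Duplicate testing | Read-out: Control-normalized integrated fluorescence ratio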
# Short transient receptor potential channel 6 (Mus musculus), sequence (Q61143 whole entry, looked up): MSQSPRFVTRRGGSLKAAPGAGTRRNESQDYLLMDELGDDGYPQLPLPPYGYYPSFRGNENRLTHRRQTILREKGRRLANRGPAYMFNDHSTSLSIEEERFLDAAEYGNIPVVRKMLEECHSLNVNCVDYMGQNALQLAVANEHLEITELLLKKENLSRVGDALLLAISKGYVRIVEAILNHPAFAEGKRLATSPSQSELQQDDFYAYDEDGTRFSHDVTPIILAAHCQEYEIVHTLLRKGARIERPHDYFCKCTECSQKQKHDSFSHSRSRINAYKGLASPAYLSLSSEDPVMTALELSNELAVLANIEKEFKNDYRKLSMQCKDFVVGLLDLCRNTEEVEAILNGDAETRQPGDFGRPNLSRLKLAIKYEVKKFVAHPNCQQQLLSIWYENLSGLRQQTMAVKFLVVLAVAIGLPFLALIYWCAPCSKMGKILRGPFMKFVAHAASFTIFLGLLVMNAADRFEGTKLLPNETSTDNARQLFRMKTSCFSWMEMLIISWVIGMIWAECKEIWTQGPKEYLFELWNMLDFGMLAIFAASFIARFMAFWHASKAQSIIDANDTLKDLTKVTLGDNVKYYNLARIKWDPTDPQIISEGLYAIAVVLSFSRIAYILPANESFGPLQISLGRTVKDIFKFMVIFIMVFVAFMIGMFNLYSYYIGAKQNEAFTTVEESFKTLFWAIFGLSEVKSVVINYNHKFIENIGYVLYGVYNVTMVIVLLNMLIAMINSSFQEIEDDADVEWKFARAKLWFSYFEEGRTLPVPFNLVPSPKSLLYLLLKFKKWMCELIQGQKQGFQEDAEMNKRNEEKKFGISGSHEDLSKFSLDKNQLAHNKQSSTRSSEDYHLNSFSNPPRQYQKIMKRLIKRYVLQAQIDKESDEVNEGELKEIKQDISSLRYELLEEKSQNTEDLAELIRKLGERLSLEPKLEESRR
row,SMILES,outcome
1,CC(C)C(=O)N1CCN(c2nc(-c3ccccc3)c3c(c2C#N)CCCC3)CC1,inactive
2,CC(=O)n1cc([C@@H]2C=C(C(=O)NCc3ccccc3)O[C@H](OCc3ccc(CO)cc3)C2)c2ccccc21,inactive
3,CCN1CCN(c2nc(N)c([N+](=O)[O-])c(Nc3ccc(C)c(C)c3)n2)CC1,inactive
4,CN1/C(=C\C=[N+](C)c2ccccc2)C(C)(C)c2ccccc21,inactive
5,COc1cc(NC(=O)C(C)Oc2ccccc2)cc(OC)c1 (stereo not drawn),inactive
6,CCCCc1ccc(NC(=O)CSc2nnc(C)c(=O)n2N)cc1,inactive
7,O=C(COc1ccc(Br)cc1Cl)c1ccc[nH]1,inactive
8,Clc1cc(/C=N\NC2=NCCN2)cc(Cl)n1,inactive
9,Cc1cc(OCC(=O)N2CCCC2)cc(C)c1Cl,inactive
10,CCOC(=O)CC(NS(=O)(=O)c1ccc(OC)c(C)c1)c1cccc([N+](=O)[O-])c1 (stereo not drawn),inactive
11,O=C(COc1coc(CN2CCN(c3ccccc3F)CC2)cc1=O)Nc1ccccc1,inactive
12,CN(C)CCCNC(=O)/C=C/c1ccc(OCc2c(F)cccc2Cl)cc1,inactive
13,CC(C)c1cccc(OCCCCN(C)C)c1,inactive
14,CNc1oc(-c2ccccc2Cl)nc1P(=O)(c1ccccc1)c1ccccc1,inactive
15,Cc1ccc(C(=O)C[n+]2cccc3cc(C)ccc32)cc1,inactive
16,CCCN1CCN(C(=S)NCc2ccc(Cl)cc2)CC1,inactive
17,CC(=O)Nc1nc(-c2ccc3c(c2)CCN3C(=O)C2CC2)c(C)s1,inactive
18,COC(=O)c1ccccc1NC(=O)CCC(=O)N1CC(C)Oc2ccc(C)cc21 (stereo not drawn),inactive
19,CN1CCN(S(=O)(=O)c2ccc(Br)c3ccccc23)CC1,inactive
20,CC(C)(C)C(=O)NCCCc1nc2ccccc2n1CCCOc1ccc(Cl)cc1,inactive

row,SMILES,outcome
1,CCN(CC)c1ccc(CNc2nc3ccccc3n2CCN2CCCCC2)cc1,inactive
2,O=[N+]([O-])c1ccc(S(=O)(=O)NCCCc2ccccc2)cc1,inactive
3,CC(=O)c1ccc(OCC(O)CN2CCN(S(=O)(=O)c3c(C)cc(C)cc3C)CC2)cc1 (stereo not drawn),inactive
4,CC(=O)c1ccc(N2CCN(c3ccc(S(=O)(=O)NCCCN(C)C)cc3[N+](=O)[O-])CC2)cc1,inactive
5,C=CCn1c(SCCN2CCCCC2)nc2c1c(=O)[nH]c(=O)n2C,inactive
6,CCCN(C(=O)COC(=O)C12CCC(=O)N1c1ccccc1S2)c1c(N)n(Cc2ccccc2)c(=O)[nH]c1=O (stereo not drawn),inactive
7,Cc1cc(C(=O)CN2C(=O)C(=O)N(CC(C)C)C2=O)c(C)n1-c1ccccc1F,inactive
8,C/C(=N\NC(=O)COc1ccc(C)cc1C(C)C)c1ccc(-n2ccnc2)cc1,inactive
9,COc1cc(/C=C2\C(=O)ON=C2c2ccccc2)cc(Cl)c1O,inactive
10,CN(CC(=O)Nc1ccc(F)cc1)C(=O)COC(=O)C1CCN(c2ccc(C(F)(F)F)cn2)CC1,inactive
11,CCCN(CCC)CCCNC(=O)c1cc2c(=O)n(C)c3ccccc3c2n1C,inactive
12,COc1ccccc1CC(=O)N1CCN(S(=O)(=O)c2ccccc2)CC1,inactive
13,O=C(COc1ccccc1)NC1CCCCCCC1,inactive
14,O=C(CC1C(=O)NCCN1C(=O)Nc1ccccc1)Nc1cc(Cl)cc(Cl)c1 (stereo not drawn),inactive
15,COc1ccc(NS(=O)(=O)c2cccc(C(=O)N3CCN(Cc4cc(OC)ccc4OC)CC3)c2)cc1,inactive
16,Cc1ccc(C(=O)c2no[n+]([O-])c2C(=O)c2ccc(C)cc2)cc1,inactive
17,O=C(NC1CCCC1)c1cc2ccccc2o1,inactive
18,COc1ccc(-n2cc(CNCc3cccnc3)c(-c3cccc(F)c3)n2)cc1,inactive
19,CN1CCCN(Cc2cccc3ccccc23)CC1,inactive

# Target: Short transient receptor potential channel 6 (Mus musculus) (UniProt Q61143)
# Assay: TRPC6 opening by TRPC4 activator hits – cell-based, HEK293, membrane potential dye, duplicate, selectivity assay for TRPC4 activator project, confirmation (AID 434950;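 active = membrane potential signal rise above negative control mean plus 3 SD in both duplicates, also active in the earlier TRPC4 screen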;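 as to activation: 0% = buffer only wells and 100% = acetylcholine maximal-effect wells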)
# Settings: HEK293 TRPC6, membrane potential fluorescence, at 10 µM; activation: hits give high values; outcome: activation
SMILES,outcome,activation
CC(C)C(=O)N1CCN(c2nc(-c3ccccc3)c3c(c2C#N)CCCC3)CC1,inactive,–
CC(=O)n1cc([C@@H]2C=C(C(=O)NCc3ccccc3)O[C@H](OCc3ccc(CO)cc3)C2)c2ccccc21,inactive,–
CCN1CCN(c2nc(N)c([N+](=O)[O-])c(Nc3ccc(C)c(C)c3)n2)CC1,inactive,–
CN1/C(=C\C=[N+](C)c2ccccc2)C(C)(C)c2ccccc21,inactive,–
COc1cc(NC(=O)C(C)Oc2ccccc2)cc(OC)c1 (stereo not drawn),inactive,–
CCCCc1ccc(NC(=O)CSc2nnc(C)c(=O)n2N)cc1,inactive,–
O=C(COc1ccc(Br)cc1Cl)c1ccc[nH]1,inactive,–
Clc1cc(/C=N\NC2=NCCN2)cc(Cl)n1,inactive,–
Cc1cc(OCC(=O)N2CCCC2)cc(C)c1Cl,–,38% (active)
CCOC(=O)CC(NS(=O)(=O)c1ccc(OC)c(C)c1)c1cccc([N+](=O)[O-])c1 (stereo not drawn),inactive,–
O=C(COc1coc(CN2CCN(c3ccccc3F)CC2)cc1=O)Nc1ccccc1,inactive,–
CN(C)CCCNC(=O)/C=C/c1ccc(OCc2c(F)cccc2Cl)cc1,inactive,–
CC(C)c1cccc(OCCCCN(C)C)c1,inactive,–
CNc1oc(-c2ccccc2Cl)nc1P(=O)(c1ccccc1)c1ccccc1,inactive,–
Cc1ccc(C(=O)C[n+]2cccc3cc(C)ccc32)cc1,inactive,–
CCCN1CCN(C(=S)NCc2ccc(Cl)cc2)CC1,inactive,–
CC(=O)Nc1nc(-c2ccc3c(c2)CCN3C(=O)C2CC2)c(C)s1,inactive,–
COC(=O)c1ccccc1NC(=O)CCC(=O)N1CC(C)Oc2ccc(C)cc21 (stereo not drawn),inactive,–
CN1CCN(S(=O)(=O)c2ccc(Br)c3ccccc23)CC1,inactive,–
CC(C)(C)C(=O)NCCCc1nc2ccccc2n1CCCOc1ccc(Cl)cc1,inactive,–

SMILES,outcome,activation
CCN(CC)c1ccc(CNc2nc3ccccc3n2CCN2CCCCC2)cc1,inactive,–
O=[N+]([O-])c1ccc(S(=O)(=O)NCCCc2ccccc2)cc1,inactive,–
CC(=O)c1ccc(OCC(O)CN2CCN(S(=O)(=O)c3c(C)cc(C)cc3C)CC2)cc1 (stereo not drawn),inactive,–
CC(=O)c1ccc(N2CCN(c3ccc(S(=O)(=O)NCCCN(C)C)cc3[N+](=O)[O-])CC2)cc1,inactive,–
C=CCn1c(SCCN2CCCCC2)nc2c1c(=O)[nH]c(=O)n2C,inactive,–
CCCN(C(=O)COC(=O)C12CCC(=O)N1c1ccccc1S2)c1c(N)n(Cc2ccccc2)c(=O)[nH]c1=O (stereo not drawn),–,28% (active)
Cc1cc(C(=O)CN2C(=O)C(=O)N(CC(C)C)C2=O)c(C)n1-c1ccccc1F,inactive,–
C/C(=N\NC(=O)COc1ccc(C)cc1C(C)C)c1ccc(-n2ccnc2)cc1,inactive,–
COc1cc(/C=C2\C(=O)ON=C2c2ccccc2)cc(Cl)c1O,inactive,–
CN(CC(=O)Nc1ccc(F)cc1)C(=O)COC(=O)C1CCN(c2ccc(C(F)(F)F)cn2)CC1,inactive,–
CCCN(CCC)CCCNC(=O)c1cc2c(=O)n(C)c3ccccc3c2n1C,inactive,–
COc1ccccc1CC(=O)N1CCN(S(=O)(=O)c2ccccc2)CC1,inactive,–
O=C(COc1ccccc1)NC1CCCCCCC1,inactive,–
O=C(CC1C(=O)NCCN1C(=O)Nc1ccccc1)Nc1cc(Cl)cc(Cl)c1 (stereo not drawn),inactive,–
COc1ccc(NS(=O)(=O)c2cccc(C(=O)N3CCN(Cc4cc(OC)ccc4OC)CC3)c2)cc1,inactive,–
Cc1ccc(C(=O)c2no[n+]([O-])c2C(=O)c2ccc(C)cc2)cc1,inactive,–
O=C(NC1CCCC1)c1cc2ccccc2o1,inactive,–
COc1ccc(-n2cc(CNCc3cccnc3)c(-c3cccc(F)c3)n2)cc1,inactive,–
CN1CCCN(Cc2cccc3ccccc23)CC1,inactive,–
